Reference: ChEMBL document CHEMBL1817573, “Synthesis, structure elucidation, determination of the lipophilicity and identification of antitumour activities in vitro of novel 3-(2-furanyl)-8-aryl-7,8-dihydroimidazo[2,1-c][1,2,4]triazin-4(6H)-ones with a low cytotoxicity towards normal human skin fibroblast cells” (Bioorg Med Chem, 2011)

Columns and labels:
T47D [1] = assay: Growth inhibition of human T47D cells at 50 ug/ml after 48 hrs by spectrophotometric analysis; format: functional; settings: read-out: GI
Outline: (§1)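 Normal primary human skin fibroblasts (HSF), HeLa (ECACC 93021013) and T47D (ECACC 85102201) were each seeded at 10⁴ cells/mL. Compounds were predissolved in DMSO and tested at a single 50 µg/mL (about 0.14–0.18 mM). Cultures were incubated at 37 °C, 5% CO₂, 90% humidity for 24, 48 or 72 h, and percent growth inhibition was read spectrophotometrically.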

[2] = Growth inhibition of human HSF cells at 50 ug/ml after 24 hrs by spectrophotometric analysis; format: cell-based; settings: read-out: GI; outline: as §1
[3] = Lipophilicity, log Kw of the compound in methanol-water mixture by RP-HPLC; format: physicochemical
Outline: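 Isocratic RP-HPLC on a C18 column (150 × 4.6 mm, 5 µm) at 22 °C, 1 mL/min, DAD detection. Mobile phases were methanol (30–80%), 20% acetate buffer pH 3.5 (0.2 M acetate, pH measured in aqueous solution) and 0.01 M/L octane-1-sulfonic acid sodium salt. log kw was extrapolated with the Snyder–Soczewiński equation.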

HeLa [4] = assay: Growth inhibition of human HeLa cells at 50 ug/ml after 72 hrs by spectrophotometric analysis; format: functional; settings: read-out: GI; outline: as §1
T47D [5] = assay: Growth inhibition of human T47D cells at 50 ug/ml after 24 hrs by spectrophotometric analysis; format: functional; settings: read-out: GI; outline: as §1
[6] = Growth inhibition of human HSF cells at 50 ug/ml after 72 hrs by spectrophotometric analysis; format: cell-based; settings: read-out: GI; outline: as §1
HeLa [7] = assay: Growth inhibition of human HeLa cells at 50 ug/ml after 24 hrs by spectrophotometric analysis; format: functional; settings: read-out: GI; outline: as §1
T47D [8] = assay: Growth inhibition of human T47D cells at 50 ug/ml after 72 hrs by spectrophotometric analysis; format: functional; settings: read-out: GI; outline: as §1
[9] = Growth inhibition of human HSF cells at 50 ug/ml after 48 hrs by spectrophotometric analysis; format: cell-based; settings: read-out: GI; outline: as §1
HeLa [10] = assay: Growth inhibition of human HeLa cells at 50 ug/ml after 48 hrs by spectrophotometric analysis; format: functional; settings: read-out: GI; outline: as §1
T47D [11] = assay: Antitumor activity against human T47D cells after 48 hrs by spectrophotometric analysis; format: functional, cell-based
Outline: (§2)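 Cancer lines were HeLa (ECACC 93021013, cervix epitheloid carcinoma) and T47D (ECACC 85102201, breast carcinoma). Cells were seeded at 10⁴ cells/mL, treated with compounds dissolved in DMSO, and incubated at 37 °C, 5% CO₂, 90% humidity for 24, 48 or 72 h. Read-out was the BrdU assay, and IC50 was calculated from dose–response curves.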

HeLa [12] = assay: Antitumor activity against human HeLa cells after 24 hrs by spectrophotometric analysis; format: functional, cell-based; outline: as §2
HeLa [13] = assay: Antitumor activity against human HeLa cells after 72 hrs by spectrophotometric analysis; format: functional, cell-based; outline: as §2
T47D [14] = assay: Antitumor activity against human T47D cells after 72 hrs by spectrophotometric analysis; format: functional, cell-based; outline: as §2
T47D [15] = assay: Antitumor activity against human T47D cells after 24 hrs by spectrophotometric analysis; format: functional, cell-based; outline: as §2
HeLa [16] = assay: Antitumor activity against human HeLa cells after 48 hrs by spectrophotometric analysis; format: functional, cell-based; outline: as §2

| SMILES | logKw [3] | IC50 (T47D [11]) [µM] | IC50 (HeLa [12]) [µM] | IC50 (HeLa [13]) [µM] | IC50 (T47D [14]) [µM] | IC50 (T47D [15]) [µM] | IC50 (HeLa [16]) [µM] | inhibition of growth at 50 µg/mL (T47D [1]) [%] | inhibition at 24 h, 50 ug/ml [2] [%] | inhibition of growth at 50 µg/mL (HeLa [4]) [%] | inhibition of growth at 50 µg/mL (T47D [5]) [%] | inhibition at 72 h, 50 ug/ml [6] [%] | inhibition of growth at 50 µg/mL (HeLa [7]) [%] | inhibition of growth at 50 µg/mL (T47D [8]) [%] | inhibition at 48 h, 50 ug/ml [9] [%] | inhibition of growth at 50 µg/mL (HeLa [10]) [%] |
| --- | --- | --- | --- | --- | --- | --- | --- | --- | --- | --- | --- | --- | --- | --- | --- | --- |
| Cc1cccc(N2CCn3c2nnc(-c2ccco2)c3=O)c1C | 3 | – | – | – | – | – | – | 15 | 0 | 90 | 0 | 0 | 60 | 25 | 0 | 75 |
| COc1ccccc1N1CCn2c1nnc(-c1ccco1)c2=O | 2.54 | – | – | – | – | – | – | 30 | 0 | 80 | 0 | 5 | 25 | 70 | 0 | 35 |
| Cc1ccccc1N1CCn2c1nnc(-c1ccco1)c2=O | 2.48 | – | – | – | – | – | – | 50 | 0 | 50 | 25 | 0 | 25 | 75 | 0 | 25 |
| O=c1c(-c2ccco2)nnc2n1CCN2c1ccc(Cl)c(Cl)c1 | 4.01 | – | – | – | – | – | – | 20 | 0 | 95 | 10 | 80 | 50 | 40 | 50 | 50 |
| O=c1c(-c2ccco2)nnc2n1CCN2c1ccccc1Cl | 2.78 | > 160 | 110 | 90 | > 160 | > 160 | 110 | 15 | 10 | 100 | 5 | 20 | 80 | 25 | 20 | 80 |
| O=c1c(-c2ccco2)nnc2n1CCN2c1cccc(Cl)c1 | 3.45 | – | – | – | – | – | – | 50 | 25 | 95 | 20 | 75 | 80 | 80 | 60 | 80 |
| O=c1c(-c2ccco2)nnc2n1CCN2c1c(Cl)cccc1Cl | 2.97 | – | – | – | – | – | – | 20 | 10 | 95 | 10 | 15 | 80 | 25 | 15 | 80 |

More lines, main results first:

| logKw [3] | IC50 (T47D [11]) [µM] | IC50 (HeLa [12]) [µM] | IC50 (HeLa [13]) [µM] | IC50 (T47D [14]) [µM] | IC50 (T47D [15]) [µM] | IC50 (HeLa [16]) [µM] | SMILES | inhibition of growth at 50 µg/mL (T47D [1]) [%] | inhibition at 24 h, 50 ug/ml [2] [%] | inhibition of growth at 50 µg/mL (HeLa [4]) [%] | inhibition of growth at 50 µg/mL (T47D [5]) [%] | inhibition at 72 h, 50 ug/ml [6] [%] | inhibition of growth at 50 µg/mL (HeLa [7]) [%] | inhibition of growth at 50 µg/mL (T47D [8]) [%] | inhibition at 48 h, 50 ug/ml [9] [%] | inhibition of growth at 50 µg/mL (HeLa [10]) [%] |
| --- | --- | --- | --- | --- | --- | --- | --- | --- | --- | --- | --- | --- | --- | --- | --- | --- |
| 3.27 | – | – | – | – | – | – | Cc1ccc(N2CCn3c2nnc(-c2ccco2)c3=O)cc1 | 60 | 30 | 80 | 40 | 50 | 50 | 80 | 50 | 50 |
| 2.89 | – | – | – | – | – | – | COc1ccc(N2CCn3c2nnc(-c2ccco2)c3=O)cc1 | 70 | 10 | 95 | 50 | 60 | 80 | 80 | 50 | 80 |
| 3.45 | – | – | – | – | – | – | O=c1c(-c2ccco2)nnc2n1CCN2c1ccc(Cl)cc1 | 15 | 50 | 90 | 0 | 90 | 50 | 15 | 80 | 75 |
| 2.64 | 110 | 180 | 100 | 100 | 180 | 130 | O=c1c(-c2ccco2)nnc2n1CCN2c1ccccc1 | 85 | 50 | 100 | 50 | 60 | 50 | 95 | 50 | 75 |
